Assay outcomes: PubChem, Broad Institute
Shown are actives, neighbours in structure and some others; about 1.5% of the full set was active somewhere.
dFosB activator – activators of delta FosB homodimer, primary screen, biochemical, fluorescence polarization, TAMRA-CDK5 oligo, single point; Protein FosB (Mus musculus), P13346; purified delta FosB; percent of positive-control signal above neutral wells; activation, % at 25 µM; hit rate 0.99% among 340,000; AID 493131, 2011;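 active = mean activation above about 17%, with every replicate also reaching it, limit read from the data, passing the limit was not always enough; inconclusive = only one of the two conditions met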
S100A4 inh HTS – inhibitors of S100A4-myosin IIA peptide binding, primary screen, biochemical, fluorescence polarization, TAMRA-MyoIIA peptide. AID 652163, 2013. hit rate 0.14% among 360,000. Protein S100-A4 (Homo sapiens), P26447. inhibition, % at 10.7 µM;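 active = mean inhibition of at least 70% across replicates, with every replicate also reaching that level; inconclusive = mean inhibition reaches 70% but some replicates fall short; inactive = mean inhibition below 70%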
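assay system = human S100A4 monomer with TAMRA-labelled myosin IIA peptide | also added = labelled myosin peptide probe, 5 nM | incubation = 5 min between mix addition and reading | control set = DMSO and TFP controls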
RAD54 branch – inhibitors of human RAD54 branch migration, primary screen, biochemical, fluorescence, single point. DNA repair and recombination protein RAD54-like (Homo sapiens), Q92698. RAD54 Holliday junction branch migration, FAM/BHQ fluorescence. inhibition, % at 10.4 µM. hit rate 0.14% among 360,000. AID 602329, 2012;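 active = mean normalized replicate activity at least 40 and at least half of replicates scoring 40 or more; inconclusive = only one of the two criteria met; inactive = mean below 40 and under half of replicates reaching 40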;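 also: inhibitors cause a drop in the FAM fluorescence signal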
RAD52 inh – RAD52 DNA annealing inhibitors, primary screen, biochemical, FRET, single point, set 2. DNA repair protein RAD52 homolog (Homo sapiens), P43351. recombinant RAD52 DNA annealing, FRET fluorescence. inhibition, % at 18.7 µM. hit rate 0.46% among 360,000;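 active = every replicate showing at least 50% inhibition; inconclusive = mean inhibition at least 50% but not in every replicate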
AF4-AF9 inh – inhibitors of AF4 peptide binding to AF9, primary screen, biochemical, AlphaScreen, biotin-AF4 peptide, FLAG-AF9, single point. inhibition, % at 10 µM. hit rate 0.47% among 350,000;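 active = every replicate reaching a set inhibition limit, whatever the replicate mean, cut at about 25% in these data; inconclusive = mean inhibition reaches that limit but some replicates miss it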
A number is an active result; i = inactive; ? = inconclusive; nt = no result given.

SMILES	dFosB activator	S100A4 inh HTS	RAD54 branch	RAD52 inh	AF4-AF9 inh
C[C@H](CO)N1C[C@H](C)[C@@H](CN(C)S(=O)(=O)c2cn(C)cn2)Oc2ccc(NC(=O)CCC(F)(F)F)cc2C1=O	nt	i	i	i	i
CC(=NNc1cc(C)c2ccccc2n1)c1ccccn1	nt	i	nt	i	29
CN(C)CCNC(=O)c1sc2nc(-c3ccccc3)cc(C(F)(F)F)c2c1N	19.0	i	i	i	i
CC(OC(=O)c1cc(S(=O)(=O)Nc2ccc(F)cc2)ccc1Cl)C(=O)Nc1ccc2c(c1)OCCO2 (stereo unspecified)	i	nt	nt	nt	nt
COc1ccc2c3c(n(C)c2c1)[C@@H](CO)N(C(=O)C1CC1)CC31CN(Cc2cccc(F)c2)C1	nt	i	nt	i	nt
CN1C(=O)c2cc(NC(=O)c3cccc(F)c3)ccc2OC[C@@H]2O[C@@H](CC(=O)O)CC[C@H]21	nt	nt	i	nt	nt
O=C(N[C@H]1CC[C@H](CCNS(=O)(=O)c2ccc(Cl)cc2)O[C@@H]1CO)c1cnccn1	nt	i	i	i	i
Cc1noc(C)c1S(=O)(=O)Nc1ccc2c(c1)C(=O)N([C@H](C)CO)C[C@@H](C)[C@@H](CN(C)S(=O)(=O)c1ccc(F)cc1)OCCCC[C@@H](C)O2	nt	i	i	57	i
C(C#CCCCCCCCCC[n+]1ccccc1)#CCCCCCCCCC[n+]1ccccc1	49	nt	i	nt	nt
COc1ccc(NC(=O)c2cc(S(=O)(=O)N3CCCCC3)c[nH]2)c(OC)c1	i	i	i	i	i
CO[C@H]1CN(C)C(=O)c2ccc(NC(=O)C3CC3)cc2OC[C@@H](C)N(CC2CCOCC2)C[C@H]1C	nt	i	i	i	i
NCCCCCCNC(=O)[C@@H]1C[C@@H]2C(=O)N[C@@H](Cc3ccccc3)C(=O)N2[C@@H]1c1ccc(O)cc1	nt	i	i	i	i
Cc1cc(C)c2c(c1)/C(=N/NC(=S)Nc1ccc(F)cc1)CCC2	31	nt	i	nt	nt
CCOc1ccc(-n2nnnc2SCC(=O)Nc2cccc(O)c2)cc1	i	i	i	i	28
C[C@@H]1CN([C@@H](C)CO)C(=O)c2cccc(NC(=O)NC3CCCCC3)c2O[C@@H]1CN(C)C(=O)NC1CCCCC1	nt	i	i	i	i
Cc1ccc(S(=O)(=O)N(C)C[C@@H]2OCCCC[C@@H](C)Oc3ccc(NS(C)(=O)=O)cc3C(=O)N([C@@H](C)CO)C[C@@H]2C)cc1	nt	88.3	i	i	i
C[C@@H]1CN([C@@H](C)CO)C(=O)c2c(c3ccccc3n2C)-c2ccccc2CO[C@H]1CN(C)C(=O)c1ccccc1	nt	i	i	i	i
C[C@H](CO)N1C[C@H](C)[C@@H](CN(C)Cc2ccc(C(=O)O)cc2)Oc2ccc(N(C)C)cc2CC1=O	nt	i	i	i	i
COc1ccc(Cc2nc3c4c(ncn3n2)Oc2ccc3ccccc3c2C4c2ccc(OC)c(OC)c2)cc1 (stereo unspecified)	i	nt	i	nt	nt
C[C@@H]1CN([C@H](C)CO)C(=O)c2cc(NS(C)(=O)=O)ccc2O[C@H]1CN(C)Cc1ccncc1	nt	i	i	i	i
Cc1noc(C)c1S(=O)(=O)Nc1ccc2c(c1)C(=O)N([C@@H](C)CO)C[C@H](C)[C@H](CN(C)S(=O)(=O)c1ccc(F)cc1)OCCCC[C@@H](C)O2	nt	i	i	i	i
CN(C)CC#Cc1ccc([C@H]2[C@H]3CN(C(=O)CN(C)C)CCCCN3[C@H]2CO)cc1	nt	i	i	57	i
COc1cc(C(=O)N/N=C/c2ccc(OC)c(CN3CCN(c4ccc(F)cc4)CC3)c2)ccc1O	39	i	nt	i	i
C[C@H]1CN([C@@H](C)CO)C(=O)c2cc(NS(C)(=O)=O)ccc2O[C@H]1CN(C)Cc1ccc(C(=O)O)cc1	nt	i	i	i	i
CC(=O)Nc1ccc(S(=O)(=O)Oc2cccc(/C=C3\SC(N)=NC3=O)c2)cc1	33	i	nt	i	i
C[C@H]1CN([C@@H](C)CO)C(=O)c2cc(C3=CCCC3)cnc2O[C@H]1CN(C)Cc1cccnc1	nt	i	i	i	i
C/C(=N\NC(=O)c1ccc(Cl)cc1)c1cccs1	i	i	i	i	i
